In ChEMBL document CHEMBL3286317, “Synthesis and biological evaluation of a unique heparin mimetic hexasaccharide for structure-activity relationship studies” (J Med Chem, 2014):
Active and inactive are the calls of the source. The calls are words filed in the database; no cut-off is given here.

Assays:
[1] = target: Stromal cell-derived factor 1 (Homo sapiens, UniProt P48061); assay: Binding affinity to human recombinant CXCL12 by surface plasmon resonance assay
Outline: (§1)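 Biotinylated low-molecular-weight heparin was captured on a neutravidin surface. Protein at varying concentrations was mixed with a hexasaccharide dilution series and injected. Free protein was read from a quadratic slope-vs-concentration standard curve. KD = [P_free][H_total]/[P_bound], averaged over three hexasaccharide concentrations.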

[2] = target: T1, Heparanase (Homo sapiens) (UniProt Q9Y251); assay: Inhibition of recombinant heparanase (unknown origin) using biotin-cryptate-labeled heparan sulfate as substrate at 4.2 mg/ml preincubated for 15 mins prior to substrate challenge by TR-FRET assay
T1 sequence (whole entry): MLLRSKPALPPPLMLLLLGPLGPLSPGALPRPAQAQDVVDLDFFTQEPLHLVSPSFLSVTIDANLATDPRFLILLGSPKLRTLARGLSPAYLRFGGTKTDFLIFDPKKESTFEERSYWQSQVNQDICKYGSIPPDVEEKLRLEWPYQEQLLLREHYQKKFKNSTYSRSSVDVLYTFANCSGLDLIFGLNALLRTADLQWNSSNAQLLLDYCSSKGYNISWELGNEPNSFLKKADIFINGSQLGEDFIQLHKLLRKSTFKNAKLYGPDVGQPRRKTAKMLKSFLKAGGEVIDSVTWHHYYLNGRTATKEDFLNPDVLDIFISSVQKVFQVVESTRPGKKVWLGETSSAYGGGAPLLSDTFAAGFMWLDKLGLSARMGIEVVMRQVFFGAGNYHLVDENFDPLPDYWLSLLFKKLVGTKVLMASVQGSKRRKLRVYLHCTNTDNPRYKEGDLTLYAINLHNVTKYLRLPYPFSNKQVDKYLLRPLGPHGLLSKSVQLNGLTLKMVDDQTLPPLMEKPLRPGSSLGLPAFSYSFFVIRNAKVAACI
Outline: (§2)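 Recombinant heparanase was preincubated with compound at various concentrations for 15 min at 37 °C. It was then added to biotin-cryptate-labeled heparan sulfate substrate with streptavidin-XL665 for 1 h at 37 °C. Read-out was TR-FRET between europium cryptate and XL665.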

Interferon gamma = target: T2, Interferon gamma (Homo sapiens, UniProt P01579); assay: Binding affinity to human recombinant IFN-gamma by surface plasmon resonance assay; outline: as §1
T2 sequence (P01579 whole entry): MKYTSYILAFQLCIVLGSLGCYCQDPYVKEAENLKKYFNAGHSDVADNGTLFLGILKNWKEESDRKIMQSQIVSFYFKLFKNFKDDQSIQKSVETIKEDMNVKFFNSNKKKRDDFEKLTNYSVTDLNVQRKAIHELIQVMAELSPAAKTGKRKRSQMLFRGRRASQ

C-C motif chemokine 2 = C-C motif chemokine 2 (Homo sapiens, UniProt P13500); assay: Binding affinity to human recombinant CCL2 by surface plasmon resonance assay; outline: as §1
Protein Wnt-3a = Protein Wnt-3a (Homo sapiens, UniProt P56704); assay: Binding affinity to human recombinant WNT3A by surface plasmon resonance assay; outline: as §1
[3] = target: Fibroblast growth factor 2 (Homo sapiens, UniProt P09038); assay: Binding affinity to human recombinant FGF2 by surface plasmon resonance assay; outline: as §1
[4] = Binding affinity to human recombinant IL-23 by surface plasmon resonance assay; outline: as §1
Platelet factor 4 = target: T3, Platelet factor 4 (Homo sapiens, UniProt P02776); assay: Binding affinity to human recombinant CXCL4 by surface plasmon resonance assay; outline: as §1
T3 sequence (P02776 whole entry): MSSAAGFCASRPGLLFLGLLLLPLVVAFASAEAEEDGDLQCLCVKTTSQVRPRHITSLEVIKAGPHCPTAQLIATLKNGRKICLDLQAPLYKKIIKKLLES

[5] = target: T1, Heparanase (Homo sapiens); assay: Inhibition of recombinant heparanase (unknown origin) using biotin-cryptate-labeled heparan sulfate as substrate at 0.03 to 8 mg/ml preincubated for 15 mins prior to substrate challenge by TR-FRET assay; outline: as §2
[6] = target: T1, Heparanase (Homo sapiens); assay: Inhibition of recombinant heparanase (unknown origin) using biotin-cryptate-labeled heparan sulfate as substrate at 8.3 mg/ml preincubated for 15 mins prior to substrate challenge by TR-FRET assay; outline: as §2
[7] = target: T4, Secreted frizzled-related protein 1 (Homo sapiens, UniProt Q8N474); assay: Binding affinity to human recombinant sFRP1 by surface plasmon resonance assay; outline: as §1
T4 sequence (Q8N474 whole entry): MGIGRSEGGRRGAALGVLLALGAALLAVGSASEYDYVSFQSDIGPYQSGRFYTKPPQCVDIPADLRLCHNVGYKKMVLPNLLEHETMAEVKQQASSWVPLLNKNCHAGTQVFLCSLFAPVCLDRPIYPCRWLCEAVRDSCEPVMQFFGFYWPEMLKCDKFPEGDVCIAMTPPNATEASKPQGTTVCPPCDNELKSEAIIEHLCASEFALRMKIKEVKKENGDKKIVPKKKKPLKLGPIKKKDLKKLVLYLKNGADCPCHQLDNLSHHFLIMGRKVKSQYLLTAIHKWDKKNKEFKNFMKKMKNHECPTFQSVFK

[8] = target: Fibroblast growth factor 1 (Homo sapiens, UniProt P05230); assay: Binding affinity to human recombinant FGF1 by surface plasmon resonance assay; outline: as §1
Fibroblast growth factor 1, sequence (P05230 whole entry): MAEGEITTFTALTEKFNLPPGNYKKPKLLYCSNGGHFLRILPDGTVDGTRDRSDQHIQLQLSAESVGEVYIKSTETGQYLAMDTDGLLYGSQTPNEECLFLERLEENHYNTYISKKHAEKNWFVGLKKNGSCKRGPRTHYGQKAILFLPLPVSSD

Fibroblast growth factor 2, sequence (P09038 143-288 limits assumed): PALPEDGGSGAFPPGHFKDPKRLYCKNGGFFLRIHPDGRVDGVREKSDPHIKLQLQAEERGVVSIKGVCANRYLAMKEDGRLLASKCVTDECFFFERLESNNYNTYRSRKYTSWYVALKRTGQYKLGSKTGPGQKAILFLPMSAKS
Stromal cell-derived factor 1, sequence (P48061 whole entry): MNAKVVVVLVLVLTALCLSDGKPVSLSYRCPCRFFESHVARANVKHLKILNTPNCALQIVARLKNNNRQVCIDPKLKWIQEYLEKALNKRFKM
C-C motif chemokine 2, sequence (P13500 whole entry): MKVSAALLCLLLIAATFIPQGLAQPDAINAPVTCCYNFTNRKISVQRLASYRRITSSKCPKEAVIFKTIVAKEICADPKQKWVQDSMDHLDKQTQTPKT
Protein Wnt-3a, sequence (P56704 whole entry): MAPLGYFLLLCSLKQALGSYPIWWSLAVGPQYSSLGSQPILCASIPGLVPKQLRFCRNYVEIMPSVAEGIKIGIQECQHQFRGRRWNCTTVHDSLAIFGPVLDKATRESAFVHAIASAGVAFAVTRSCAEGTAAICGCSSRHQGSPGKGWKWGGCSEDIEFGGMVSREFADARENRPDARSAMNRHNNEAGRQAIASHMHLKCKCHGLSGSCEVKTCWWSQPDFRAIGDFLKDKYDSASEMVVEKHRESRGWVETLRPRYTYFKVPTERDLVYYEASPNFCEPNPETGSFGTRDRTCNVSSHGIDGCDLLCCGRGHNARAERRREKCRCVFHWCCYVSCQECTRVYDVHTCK

Row | Kd [1] [µM] | Imax [2] [%] | Kd (Interferon gamma) [µM] | Kd (C-C motif chemokine 2) [µM] | Kd (Protein Wnt-3a) [µM] | Kd [3] [µM] | Kd [4] [µM] | Kd (Platelet factor 4) [µM] | inhibition [5] | Imax [6] [%] | Kd [7] [µM] | Kd [8] [µM] | Structure (SMILES)
1 | 24 | 47.2 | 7 | 61 | 18 | 25000 | 4 | 3 | – | – | – | – | CCCCCO[C@H]1O[C@H](COS(=O)(=O)O)[C@@H](O[C@@H]2O[C@@H](C(=O)O)[C@@H](O[C@H]3O[C@H](COS(=O)(=O)O)[C@@H](O[C@@H]4O[C@@H](C(=O)O)[C@@H](O[C@H]5O[C@H](COS(=O)(=O)O)[C@@H](O[C@@H]6O[C@@H](C(=O)O)[C@@H](O)[C@H](O)[C@H]6OS(=O)(=O)O)[C@H](O)[C@H]5NC(C)=O)[C@H](O)[C@H]4OS(=O)(=O)O)[C@H](O)[C@H]3NS(=O)(=O)O)[C@H](O)[C@H]2O)[C@H](O)[C@H]1NC(C)=O
2 | 77 | – | – | – | – | 25000 | – | – | Active | 30.7 | – | – | CCCCCO[C@H]1O[C@H](COS(=O)(=O)O)[C@@H](O[C@@H]2O[C@@H](C(=O)O)[C@@H](O[C@H]3O[C@H](COS(=O)(=O)O)[C@@H](O[C@@H]4O[C@@H](C(=O)O)[C@@H](O[C@H]5O[C@H](COS(=O)(=O)O)[C@@H](O[C@@H]6O[C@@H](C(=O)O)[C@@H](O)[C@H](O)[C@H]6OS(=O)(=O)O)[C@H](O)[C@H]5NC(C)=O)[C@H](O)[C@H]4OS(=O)(=O)O)[C@H](O)[C@H]3NC(C)=O)[C@H](O)[C@H]2OS(=O)(=O)O)[C@H](O)[C@H]1NC(C)=O
3 | – | – | 10 | – | – | 1 | 7 | – | Active | – | 9 | 8 | NCCCCCO[C@H]1O[C@H](CO)[C@@H](O[C@@H]2O[C@@H](C(=O)O)[C@@H](O[C@H]3O[C@H](CO)[C@@H](O[C@@H]4O[C@@H](C(=O)O)[C@@H](O[C@H]5O[C@H](CO)[C@@H](O[C@@H]6O[C@@H](C(=O)O)[C@@H](O)[C@H](O)[C@H]6OS(=O)(=O)O)[C@H](O)[C@H]5NS(=O)(=O)O)[C@H](O)[C@H]4OS(=O)(=O)O)[C@H](O)[C@H]3NS(=O)(=O)O)[C@H](O)[C@H]2OS(=O)(=O)O)[C@H](O)[C@H]1NS(=O)(=O)O
